Activity calls are given as the source filed them.
Assays:
Format in all cases: functional, cell-based
BT-549 = assay: Growth inhibition of human BT549 cells at 10^-5 M incubated for 48 hrs by sulforhodamine B assay
Procedure, shortened: (§1)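 Run in the NCI59 one-dose cell-line screen, with each compound tested at a single concentration of 1 × 10−5 M.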

T47D = assay: Growth inhibition of human T47D cells at 10^-5 M incubated for 48 hrs by sulforhodamine B assay
Procedure, shortened: (§2)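 Tested at a single concentration of 1 × 10−5 M as part of the NCI59 cell-line one-dose screen.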

Hs-578T = assay: Growth inhibition of human Hs 578T cells at 10^-5 M incubated for 48 hrs by sulforhodamine B assay; procedure, shortened: as §1
MCF7 = assay: Growth inhibition of human MCF7 cells at 10^-5 M incubated for 48 hrs by sulforhodamine B assay; procedure, shortened: as §1
MDA-MB-231 = assay: Growth inhibition of human MDA-MB-231 cells at 10^-5 M incubated for 48 hrs by sulforhodamine B assay; procedure, shortened: as §1
DU-145 = assay: Growth inhibition of human DU145 cells at 10^-5 M incubated for 48 hrs by sulforhodamine B assay; procedure, shortened: as §1
UO-31 = assay: Growth inhibition of human UO31 cells at 10^-5 M incubated for 48 hrs by sulforhodamine B assay; procedure, shortened: as §2
PC-3 = assay: Growth inhibition of human PC3 cells at 10^-5 M incubated for 48 hrs by sulforhodamine B assay; procedure, shortened: as §1
SN12C = assay: Growth inhibition of human SN12C cells at 10^-5 M incubated for 48 hrs by sulforhodamine B assay; procedure, shortened: as §1
TK-10 = assay: Growth inhibition of human TK10 cells at 10^-5 M incubated for 48 hrs by sulforhodamine B assay; procedure, shortened: as §2
RXF 393 = assay: Growth inhibition of human RXF393 cells at 10^-5 M incubated for 48 hrs by sulforhodamine B assay; procedure, shortened: as §1
ACHN = assay: Growth inhibition of human ACHN cells at 10^-5 M incubated for 48 hrs by sulforhodamine B assay; procedure, shortened: as §1
CAKI-1 = assay: Growth inhibition of human Caki1 cells at 10^-5 M incubated for 48 hrs by sulforhodamine B assay; procedure, shortened: as §1
A498 = assay: Growth inhibition of human A498 cells at 10^-5 M incubated for 48 hrs by sulforhodamine B assay; procedure, shortened: as §1
786-0 = assay: Growth inhibition of human 786-0 cells at 10^-5 M incubated for 48 hrs by sulforhodamine B assay; procedure, shortened: as §1
NCI/ADR-RES = assay: Growth inhibition of human NCI/ADR-RES cells at 10^-5 M incubated for 48 hrs by sulforhodamine B assay; procedure, shortened: as §1
SK-OV-3 = assay: Growth inhibition of human SKOV3 cells at 10^-5 M incubated for 48 hrs by sulforhodamine B assay; procedure, shortened: as §1
OVCAR-8 = assay: Growth inhibition of human OVCAR8 cells at 10^-5 M incubated for 48 hrs by sulforhodamine B assay; procedure, shortened: as §1
OVCAR-4 = assay: Growth inhibition of human OVCAR4 cells at 10^-5 M incubated for 48 hrs by sulforhodamine B assay; procedure, shortened: as §1
OVCAR-5 = assay: Growth inhibition of human OVCAR5 cells at 10^-5 M incubated for 48 hrs by sulforhodamine B assay; procedure, shortened: as §1
IGROV-1 = assay: Growth inhibition of human IGROV1 cells at 10^-5 M incubated for 48 hrs by sulforhodamine B assay; procedure, shortened: as §1
OVCAR-3 = assay: Growth inhibition of human OVCAR3 cells at 10^-5 M incubated for 48 hrs by sulforhodamine B assay; procedure, shortened: as §1
UACC-62 = assay: Growth inhibition of human UACC62 cells at 10^-5 M incubated for 48 hrs by sulforhodamine B assay; procedure, shortened: as §2
SK-MEL-5 = assay: Growth inhibition of human SK-MEL-5 cells at 10^-5 M incubated for 48 hrs by sulforhodamine B assay; procedure, shortened: as §1
UACC-257 = assay: Growth inhibition of human UACC257 cells at 10^-5 M incubated for 48 hrs by sulforhodamine B assay; procedure, shortened: as §2
SK-MEL-28 = assay: Growth inhibition of human SK-MEL-28 cells at 10^-5 M incubated for 48 hrs by sulforhodamine B assay; procedure, shortened: as §1
MDA-MB-435 = assay: Growth inhibition of human MDA-MB-435 cells at 10^-5 M incubated for 48 hrs by sulforhodamine B assay; procedure, shortened: as §1
SK-MEL-2 = assay: Growth inhibition of human SK-MEL-2 cells at 10^-5 M incubated for 48 hrs by sulforhodamine B assay; procedure, shortened: as §1
M14 = assay: Growth inhibition of human M14 cells at 10^-5 M incubated for 48 hrs by sulforhodamine B assay; procedure, shortened: as §1
U-251 = assay: Growth inhibition of human U251 cells at 10^-5 M incubated for 48 hrs by sulforhodamine B assay; procedure, shortened: as §2
LOX IMVI = assay: Growth inhibition of human LOXIMVI cells at 10^-5 M incubated for 48 hrs by sulforhodamine B assay; procedure, shortened: as §1
SNB-19 = assay: Growth inhibition of human SNB19 cells at 10^-5 M incubated for 48 hrs by sulforhodamine B assay; procedure, shortened: as §1
SNB-75 = assay: Growth inhibition of human SNB75 cells at 10^-5 M incubated for 48 hrs by sulforhodamine B assay; procedure, shortened: as §1
SF-539 = assay: Growth inhibition of human SF539 cells at 10^-5 M incubated for 48 hrs by sulforhodamine B assay; procedure, shortened: as §1
SF-268 = assay: Growth inhibition of human SF268 cells at 10^-5 M incubated for 48 hrs by sulforhodamine B assay; procedure, shortened: as §1
SF-295 = assay: Growth inhibition of human SF295 cells at 10^-5 M incubated for 48 hrs by sulforhodamine B assay; procedure, shortened: as §1
SW-620 = assay: Growth inhibition of human SW620 cells at 10^-5 M incubated for 48 hrs by sulforhodamine B assay; procedure, shortened: as §2
HT-29 = assay: Growth inhibition of human HT-29 cells at 10^-5 M incubated for 48 hrs by sulforhodamine B assay; procedure, shortened: as §1
KM12 = assay: Growth inhibition of human KM12 cells at 10^-5 M incubated for 48 hrs by sulforhodamine B assay; procedure, shortened: as §1
HCT-116 = assay: Growth inhibition of human HCT116 cells at 10^-5 M incubated for 48 hrs by sulforhodamine B assay; procedure, shortened: as §1
HCT-15 = assay: Growth inhibition of human HCT15 cells at 10^-5 M incubated for 48 hrs by sulforhodamine B assay; procedure, shortened: as §1
HCC 2998 = assay: Growth inhibition of human HCC2998 cells at 10^-5 M incubated for 48 hrs by sulforhodamine B assay; procedure, shortened: as §1
NCI-H522 = assay: Growth inhibition of human NCI-H522 cells at 10^-5 M incubated for 48 hrs by sulforhodamine B assay; procedure, shortened: as §1
COLO 205 = assay: Growth inhibition of human COLO205 cells at 10^-5 M incubated for 48 hrs by sulforhodamine B assay; procedure, shortened: as §1
NCI-H460 = assay: Growth inhibition of human NCI-H460 cells at 10^-5 M incubated for 48 hrs by sulforhodamine B assay; procedure, shortened: as §1
NCI-H23 = assay: Growth inhibition of human NCI-H23 cells at 10^-5 M incubated for 48 hrs by sulforhodamine B assay; procedure, shortened: as §1
NCI-H322M = assay: Growth inhibition of human NCI-H322M cells at 10^-5 M incubated for 48 hrs by sulforhodamine B assay; procedure, shortened: as §1
NCI-H226 = assay: Growth inhibition of human NCI-H226 cells at 10^-5 M incubated for 48 hrs by sulforhodamine B assay; procedure, shortened: as §1
HOP-62 = assay: Growth inhibition of human HOP62 cells at 10^-5 M incubated for 48 hrs by sulforhodamine B assay; procedure, shortened: as §1
HOP-92 = assay: Growth inhibition of human HOP92 cells at 10^-5 M incubated for 48 hrs by sulforhodamine B assay; procedure, shortened: as §1
A549 = assay: Growth inhibition of human A549/ATCC cells at 10^-5 M incubated for 48 hrs by sulforhodamine B assay; procedure, shortened: as §1
EKVX = assay: Growth inhibition of human EKVX cells at 10^-5 M incubated for 48 hrs by sulforhodamine B assay; procedure, shortened: as §1
SR = assay: Growth inhibition of human SR cells at 10^-5 M incubated for 48 hrs by sulforhodamine B assay; procedure, shortened: as §1
MOLT-4 = assay: Growth inhibition of human MOLT4 cells at 10^-5 M incubated for 48 hrs by sulforhodamine B assay; procedure, shortened: as §1
RPMI-8226 = assay: Growth inhibition of human RPMI8226 cells at 10^-5 M incubated for 48 hrs by sulforhodamine B assay; procedure, shortened: as §1
K562 = assay: Growth inhibition of human K562 cells at 10^-5 M incubated for 48 hrs by sulforhodamine B assay; procedure, shortened: as §1
CCRF-CEM = assay: Growth inhibition of human CCRF-CEM cells at 10^-5 M incubated for 48 hrs by sulforhodamine B assay; procedure, shortened: as §1
HL-60(TB) = assay: Growth inhibition of human HL-60(TB) cells at 10^-5 M incubated for 48 hrs by sulforhodamine B assay
Procedure, shortened: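 Run in the NCI59 cell-line one-dose screen, with each compound tested at a single concentration of 1 × 10−5 M.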

Measured: growth inhibition (GI)

COC(=O)C[C@H]1C(C)(C)[C@H](OC(=O)C(C)C)[C@@H]2[C@@H](OC(=O)C(C)C)[C@@]34O[C@]2(O)[C@]1(C)[C@H]3CC[C@]1(C)[C@H]4CC(=O)O[C@H]1c1ccoc1
inactive: all assays above

Source: ChEMBL document CHEMBL4052595, “Application of Residual Dipolar Couplings and Selective Quantitative NOE to Establish the Structures of Tetranortriterpenoids from Xylocarpus rumphii” (J Nat Prod, 2017)
